Kir21 inh – inhibitors of mouse Kir2.1 inward-rectifier potassium channel | AID 1672 | 310,000 compounds, 0.85% hits | B-score at 10 µM | HEK293-Kir2.1, FluxOR thallium flux fluorescence; hits give low values | P35561;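 active = fluorescence ratio B-score at or below minus 3 SD of library scores, with starting-brightness B-score within 2 SD, cut at about -4.2 in these data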;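 note: channel flux triggered by added potassium and thallium sulfate stimulus; B-score of peak minus minimum fluorescence over baseline after thallium stimulus; more negative B-score means stronger Kir2.1 block with less thallium influx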
KCNQ1 inh – inhibitors of human KCNQ1 potassium channel. CHO-K1 KCNQ1, FluxOR thallium flux fluorescence; hits give high values. B-score at 10 µM. 310,000 compounds, 1.3% hits. AID 2642;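 active = compounds whose thallium flux B-score, printed positive for inhibition, exceeds three library SD while starting fluorescence stays within three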;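 note: channel opened by potassium depolarization with thallium stimulus after 20 min compound exposure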
hERG protect – hERG (human) protection from proarrhythmic block; AID 1511; activation (rescue from dofetilide block), less the hit threshold, % at 10 µM; Q12809; 310,000 compounds, 0.51% hits; CHO-hERG, FluxOR thallium flux, dofetilide IC70 present;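 active = activation above the mean of controls blocked by dofetilide plus 5 SD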;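 note: thallium influx through hERG after potassium depolarization seen as dye fluorescence rise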
KCNK9 inh – blocks the human KCNK9 two-pore domain potassium channel; Q9NPC2; HEK293 KCNK9, FluxOR thallium flux fluorescence; hits give low values; B-score at 10 µM; 310,000 compounds, 1.2% hits; AID 488922;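 active = ratio B-score over 3 SD below the library mean, with starting fluorescence within 5 SD of its mean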;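 note: negative B-score means less thallium flux so channel inhibition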
KCNK3 inh – human KCNK3 channel inhibition, primary screen; CHO-KCNK3 thallium flux, FluxOR fluorescence; hits give low values; B-score at 10 µM; 340,000 compounds, 0.84% hits;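 active = B-score under library mean minus 4 SD, starting fluorescence ratio at most library mean plus 5 SD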;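 note: more negative B-score means stronger inhibition of thallium flux through KCNK3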
Target sequence (O14649 whole entry, looked up): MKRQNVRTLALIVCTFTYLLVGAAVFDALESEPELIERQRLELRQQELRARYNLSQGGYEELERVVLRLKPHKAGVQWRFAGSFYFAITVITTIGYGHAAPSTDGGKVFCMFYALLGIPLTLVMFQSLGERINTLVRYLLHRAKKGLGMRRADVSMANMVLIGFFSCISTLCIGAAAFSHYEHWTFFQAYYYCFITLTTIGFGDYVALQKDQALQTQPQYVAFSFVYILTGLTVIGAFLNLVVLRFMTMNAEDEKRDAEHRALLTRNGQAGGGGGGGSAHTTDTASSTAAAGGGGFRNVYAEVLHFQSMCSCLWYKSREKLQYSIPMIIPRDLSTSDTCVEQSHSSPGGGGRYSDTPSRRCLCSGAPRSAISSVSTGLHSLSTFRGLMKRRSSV
KCNQ1 pot – potentiators or activators of human KCNQ1 potassium channel; P51787; CHO-K1 KCNQ1, thallium flux FluxOR fluorescence; hits give high values; B-score at 10 µM; 310,000 compounds, 0.35% hits; AID 2648;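 active = fluorescence ratio B-score, a plate-corrected score, at least three library SD, with initial intensity B-score within 5 SD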
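Medium – assay buffer, equal DMSO in all wells · Material – CHO-K1 cell line with stable KCNQ1 potassium channel expression · Signal – kinetic FluxOR thallium fluorescence, 10-s 1-Hz baseline, 110-s post-stimulus read · Compound – single concentration per compound, DMSO matched to controls · Schedule – 37 °C overnight plating, 90-min dark dye load, 20-min compound pretreatment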
KCNQ1 inh valid – confirmation of human KCNQ1 potassium channel inhibitors; inhibition, % at 10 µM; KCNQ1 cell line, FluxOR thallium flux fluorescence; shares compounds with KCNQ1 inh; 1,600 compounds, 93% hits; AID 588353;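 active = primary screen active, with duplicate mean exceeding buffer control mean plus 3 SD of buffer wells, cut at about 28% in these data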;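 note: 0% = buffer control ratio and 100% = XE991 inhibitor control ratio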
CHO KCNQ1 ctr – KCNQ1 inhibitor counter-screen hit in parental CHO cells | shares compounds with KCNQ1 inh | parental CHO-K1, FluxOR thallium flux fluorescence ratio; hits give low values; zero means no signal rise above baseline | fluorescence ratio (Tl flux) at 10 µM | 1,600 compounds, 21% hits | AID 588366;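 active = mean of duplicate thallium-flux fluorescence ratios in parental host cells more than 5 SD below the buffer control mean, cut at about 0.38 in these data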;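 note: ratio is peak minus minimum fluorescence divided by baseline fluorescence; actives read low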
KCNQ1 APC inh – confirmation of human KCNQ1 potassium channel inhibitors by electrophysiology. shares compounds with KCNQ1 inh. KCNQ1-CHO cells, automated patch clamp current. calls only at 10 µM. 490 compounds, 20% hits;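 active = KCNQ1 current drop exceeding 3 SD of negative control wells, seen in both duplicate runs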;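 note: steady state current during a 2 s step from -80 to +40 mV; negative values mean current inhibition and positive values mean potentiation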
KCNQ2 spec – rat KCNQ2 inhibition in KCNQ1 inhibitor specificity screen; shares compounds with KCNQ1 inh; KCNQ2 cells, FluxOR thallium flux fluorescence; inhibition, % at 10 µM; 1,600 compounds, 71% hits; AID 651746;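 active = mean percent inhibition of the KCNQ2 thallium signal more than 5 SD above the buffer-only control wells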;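 note: KCNQ2 expressed in CHO cells; 0% = buffer control wells and 100% = XE-991 inhibitor control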
KCNQ1-KCNE1 inh – KCNQ1 inhibitor that also blocks human KCNQ1/KCNE1 channel; shares compounds with KCNQ1 inh; AID 652147; inhibition, % at 10 µM; KCNQ1/KCNE1 cells, FluxOR thallium flux fluorescence; 1,600 compounds, 77% hits;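 active = mean percent inhibition of duplicate wells above the buffer-only control mean plus 3 SD of those controls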;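 note: 0% = buffer only wells and 100% = XE-991 inhibitor control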
KCNK9 block conf – human KCNK9 inhibitor confirmation. shares compounds with KCNK9 inh. 4,900 compounds, 43% hits. inhibition, % at 10 µM. AID 492992. HEK293 KCNK9 cells, FluxOR thallium flux fluorescence;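 active = thallium signal inhibited by more than 5 SD of the compound-free buffer control wells, on both duplicate plates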;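 note: 0% = assay buffer control wells without compound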
Kir2-1 spec – mouse Kir2.1 off-target activity of KCNK9 modulators; shares compounds with KCNK9 inh; inhibition, % at 10 µM; AID 492993; 4,900 compounds, 4% hits; Kir2.1 cells, FluxOR thallium flux fluorescence;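 active = thallium signal drop more than 5 SD beyond the mean of the no-compound control wells, seen in both duplicate plates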;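 note: signal is fluorescence rise after thallium addition divided by baseline fluorescence; plate controls were assay buffer only for no effect and full block by chlorpromazine control for full effect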
KCNK9 uninduced – second check of KCNK9 modulator effects in non-induced HEK293 cells | FluxOR thallium flux | inhibition, % at 10 µM | shares compounds with KCNK9 inh | 4,900 compounds, 40% hits;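 active = thallium signal drop beyond 5 SD of the untreated control mean, on both duplicate plates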;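 note: plate controls were buffer only IC0 wells for no effect and SID17386958 at its maximal inhibitory level for full effect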
Numbers without * were called inactive; i = inactive; x = no result shown. Most compounds without a hit are left out; they make up all but 3.7% or so of the library.

SMILES | Kir21 inh | KCNQ1 inh | hERG protect | KCNK9 inh | KCNK3 inh | KCNQ1 pot | KCNQ1 inh valid | CHO KCNQ1 ctr | KCNQ2 spec | KCNQ1-KCNE1 inh | KCNK9 block conf | Kir2-1 spec | KCNK9 uninduced | others
Cc1cccc(C)c1OCC(O)CN1CCC(CN2C(=O)c3cccc4cccc(c34)C2=O)CC1 (centres undefined) | 1.1 | i | -22 | i | i | i | x | x | x | x | i | i | i
COc1ccc(CN2CCC(CO)(Cc3ccccc3C(F)(F)F)CC2)c(F)c1 | -0.58 | i | -15 | i | i | i | x | x | x | x | i | i | i
Cc1ccc2c(c1)N(C(=O)CCC(=O)N1CCN(c3cccc(C)c3C)CC1)CCO2 | 0.83 | i | -14 | i | i | i | x | x | x | x | i | i | i
CCN(CC)S(=O)(=O)c1cccc(NC(=O)Nc2cccc(C(F)(F)F)c2)c1 | 0.24 | 11* | -21 | i | i | i | 158* | 0.3* | 121%* | 127%* | i | i | i
CCOC(=O)c1c(NC(=O)CSc2nnc(Cc3ccccc3)o2)sc(C)c1C | -1.7 | i | -6 | i | i | i | x | x | x | x | i | i | i
CCOC(=O)C1(CCCc2ccccc2)CCN(Cc2nccn2CC)CC1 | -2.9 | i | -17 | i | i | i | x | x | x | x | i | i | i
COc1ccc(-c2[nH]c(-c3cc(OC)c4c(c3)OCO4)nc2-c2ccccc2)cc1 | 0.46 | 9* | -28 | -9* | i | i | 152* | 0.34* | 131%* | 186%* | 38%* | i | 32%*
CC(C)CC(C(=O)Nc1oc(-c2ccco2)c(-c2ccco2)c1C#N)N1C(=O)c2ccccc2C1=O (centres undefined) | 2.1 | 9* | 3 | -11* | -11* | i | 112* | 0.42 | 88%* | 65%* | 72%* | i | 26%* | KCNQ1 APC inh=i
CCOc1ccccc1C(=O)OCC(=O)Nc1cc(Cl)ccc1Oc1ccccc1 | 0.17 | 8* | -9 | -8.1* | i | i | 87* | 0.41 | 76%* | 106%* | 32%* | i | 40%*
O=C(c1ccc(Cl)c(Cl)c1)N(Cc1ccco1)c1ccc(O)cc1 | -4.3* | 7* | -13 | -11* | i | i | 84* | 0.4 | 106%* | 118%* | 40%* | 32%* | 42%*
C[C@H](CO)N1C[C@H](C)[C@@H](CN(C)Cc2ccccc2)Oc2c(NC(=O)Cc3ccccc3)cccc2C1=O | x | x | x | x | i | x | x | x | x | x | x | x | x
CC(C)Oc1cccc(C(=O)C2CCCN(Cc3cccn3-c3ccccn3)C2)c1 (centres undefined) | -2.9 | 8* | -19 | i | i | i | 52* | 0.47 | 76%* | i | i | i | i
CC(C(=O)NC1C=CS(=O)(=O)C1)N1C(=O)/C(=C/c2cccc(Cl)c2)SC1=S (centres undefined) | -0.32 | i | -7 | i | i | i | x | x | x | x | i | i | i
